Published values gathered from unrelated publications.
Cell line: HepG2
Read-out: cell growth or viability

SMILES	technique	time	CC50 [µM]
CO[C@H]1/C=C/O[C@@]2(C)Oc3c(C)c(O)c4c(c3C2=O)C2=NC3(CCN(CC(C)C)CC3)NC2=C(NC(=O)/C(C)=C\C=C\[C@H](C)[C@H](O)[C@@H](C)[C@@H](O)[C@@H](C)[C@H](OC(C)=O)[C@@H]1C)C4=O		48 h	170
Cc1ccc(N(C)c2ccc(NC(=O)CN(C)c3cccnc3N3CCCC3=O)cc2)cc1	ATP luminescence	48 h	> 40
O=C1C(O)=C([C@H]2CC[C@H](c3ccc(Cl)cc3)CC2)C(=O)c2ccccc21	ATP luminescence	72 h	9.67
CN(CC(=O)Nc1ccc(N(C)c2ccc(Cl)c(Cl)c2)cc1)c1ccccc1N1CCCC1=O	ATP luminescence	48 h	> 40
FC(F)(F)c1cc(Nc2ncnc3ccc(-c4cccc(N5CCOCC5)c4)cc23)ccc1Cl	MTT	48 h	29
CCC(C)N(c1ccc(C)cc1)c1ccc(NC(=O)CN(C)c2ccccc2N2CCCC2=O)cc1 (centres unmarked)	ATP luminescence	48 h	> 40
N=C(CC(O)c1nc2ccccc2c2ccc(Cl)cc12)Nc1ccc(F)cc1 (centres unmarked)	neutral red	24 h	> 25
CN1CCN(c2cccc(-c3ccc4ncnc(Nc5ccc(Cl)c(C(F)(F)F)c5)c4c3)c2)CC1	MTT	48 h	15
CC(C)N(c1ccc(C#N)cc1)c1ccc(NC(=O)CN(C)c2ccccc2N2CCCC2=O)cn1	ATP luminescence	48 h	> 40
CN1CCN(c2cccc(-c3ccc4ncnc(Nc5ccc(Cl)c(Cl)c5)c4c3)c2)CC1	MTT	48 h	14
N=C(CC(O)c1nc2ccccc2c2ccc(Br)cc12)Nc1ccc(F)cc1 (centres unmarked)	neutral red	24 h	> 25
O=C(Nc1ccncc1)c1cc([N+](=O)[O-])ccc1Cl	ATP luminescence	72 h	18.1
CN1CCN(c2cccc(-c3ccc4ncnc(Nc5ccc([N+](=O)[O-])c(C(F)(F)F)c5)c4c3)c2)CC1	MTT	48 h	34
N=C(CC(O)c1nc2cc(F)ccc2c2ccc(F)cc12)Nc1ccc(F)cc1 (centres unmarked)	neutral red	24 h	19.4
c1cc(-c2ccc3ncnc(NC4CCOCC4)c3c2)cc(N2CCOCC2)c1	MTT	48 h	26
Cc1ccc(Oc2ccc(NC(=O)CNc3ccccc3N3CCCCC3=O)cc2)cc1	ATP luminescence	48 h	15
CC(=O)OC[C@H]1O[C@@H]([S-])[C@H](OC(C)=O)[C@@H](OC(C)=O)[C@@H]1OC(C)=O.CCP(CC)CC.[Au+]	ATP luminescence	72 h	9.81
